In the library only some 1.7% were active in any assay of this set; here they are far more common.
F508del corr: CFTR F508del correction in bronchial cells | activity (quench increase), % at 7.58 µM | CFBE cells, YFP halide quenching; stimulated with forskolin plus potentiator P3; % fluorescence drop versus neutral controls | hit rate 0.36% among 350,000;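 active = mean added fluorescence quench of at least 8% versus neutral control, with both replicates also reaching 8%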;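 note: cells transiently co-express mutant CFTR-F508del with the halide-sensitive YFP; corrector assay measuring rescue of mutant channel to the surface after 24 h compound exposure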
CAL PDZ FP-1: human CAL PDZ-peptide interaction inhibition; hit rate 0.02% among 330,000; AID 504414; purified CAL PDZ, TMR-peptide fluorescence polarization, 1 h; inhibition, % at 20 µM; Q9HD26;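 active = highest replicate inhibition of at least 40%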;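 note: plate controls were DMSO neutral control wells for no effect and unlabeled competitor peptide control wells for full effect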
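Assay system – tagged CAL PDZ protein CerCALP, purified · Timing – 1 h at RT · Compound – single point, 20 µM · Measured by – fluorescence polarization from S- and P-plane intensities, G-factor corrected · Evaluation – inhibition from polarization loss · Probe or stimulus – TMR reporter peptide T*-PRC34 · Buffer or medium – pH 7.4 phosphate-saline buffer, reducing agent, detergent, IgG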
PGC1a acetyl inh: modulators of PGC1a acetylation; hit rate 0.17% among 350,000; inhibition, % at 15.6 µM; U2OS PGC1a acetylation, AlphaScreen anti-acetyl-lysine; with virally co-expressed GCN5 acetyltransferase; AID 651687;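 active = every replicate shows inhibition of at least 40%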;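 note: 0% = neutral control wells and 100% = positive control wells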
ARNT-TACC3 inh: disruptors of human ARNT/TACC3 interaction. Q9Y6A5. AlphaScreen His-ARNT PAS-B/GST-TACC3 binding, luminescence; TACC3 fragment carries E629A point mutation. inhibition, % at 9.99 µM. hit rate 0.66% among 390,000;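 active = mean inhibition of replicates at least 50% and at least half of replicates each reaching 50%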;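 note: 0% = complete ARNT plus TACC3 wells and 100% = ARNT alone without TACC3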
CAL PDZ FP-2: inhibitors of human CAL PDZ peptide binding; AID 602252; purified CAL PDZ, TMR-peptide fluorescence polarization, 1 h; inhibition, % at 24.9 µM; hit rate 0.92% among 300,000; Q9HD26;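 active = mean inhibition of at least 30% with at least half of replicates also reaching 30%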;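 note: 0% = DMSO neutral control and 100% = excess unlabeled competitor peptide PRC23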
miR122 inh: inhibitors of miR-122 in Huh7 cells; AID 602342; Huh7 miR-122 Renilla luciferase sensor, 48 h; neutral wells = 0, positive control = 100; activation (reporter increase), % at 12.5 µM; hit rate 0.3% among 340,000;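 active = mean replicate activation score at least 90 and every replicate individually at or above 90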;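 note: higher luciferase means less miR-122 activity so hits act as miR-122 inhibitors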
Active calls of the source: *; nt = no result shown; [ ] = remark or other dose.

SMILES | F508del corr | CAL PDZ FP-1 | PGC1a acetyl inh | ARNT-TACC3 inh | CAL PDZ FP-2 | miR122 inh
C[C@@H]1CCCCO[C@H](CN(C)Cc2ccc3c(c2)OCO3)[C@@H](C)CN([C@H](C)CO)C(=O)c2cc(NC(=O)Nc3ccc(C(F)(F)F)cc3)ccc2O1 | 0 | nt | 3 | 30 | nt | -2[16.7 µM]
CCOc1ccc(NC(=O)CSc2nnc(-c3ccccn3)n2N)cc1 | nt | 0 | 12 | 20 | -2 | 4
CCc1ccc(-c2cc(C)no2)cc1S(=O)(=O)NCCc1ccc(OC)c(OC)c1 | 2 | -2 | 7 | 2 | 0 | 132*
Cc1[nH]n(-c2ccccc2)c(=O)c1/C=N/Nc1nncc(-c2ccccc2)n1 | -3 | -1 | 12 | 66* | 0 | -9
CO[C@@H]1CN(C)C(=O)c2cc(NS(=O)(=O)c3ccc(F)cc3)ccc2OC[C@@H](C)NC[C@@H]1C | -1 | nt | 18 | -6 | nt | -12[16.7 µM]
O=C(O)C[C@H]1C=C[C@H](NC(=O)c2ccccc2F)[C@H](CO)O1 | -1 | nt | 1 | nt | nt | nt
COc1cc(N)c2ncccc2c1SC | 1 | nt | nt | nt | nt | nt
CCOc1cc(/C=N/Nc2nn3cnnc3c3ccccc23)ccc1O | -3 | 8 | -3 | 57* | -2 | 1
CCN(CC)Cc1cc(C(C)(C)C)cc(N2CCOCC2)c1O | -1 | 0 | -1 | -5 | -2 | -3
Cc1cc(NC(=O)CSc2nnc(-c3ccco3)o2)no1 | nt | 0 | nt | 59* | -3 | nt
CC(=O)Nc1ccc(C(=O)CN2C(=O)NC3(CCCCCC3)C2=O)c(F)c1 | -3 | 0 | 7 | -7 | 2 | 1
O=C1C=C(O)c2c(O)cc(O)c(O)c2C1=O | -1 | 0 | 6 | 19 | -1 | -1
COc1ccc(-c2cc(C)no2)cc1S(=O)(=O)Nc1cccc(C)c1 | 0 | -3 | -41 | -6 | -1 | 117*
CC(C)NC(=O)N(C)C[C@H]1Oc2ccc(NC(=O)Nc3cccc4ccccc34)cc2CC(=O)N([C@@H](C)CO)C[C@H]1C | 3 | nt | 5 | -1 | nt | -5[16.7 µM]
COc1ccc(S(=O)(=O)N(C)C[C@@H]2Oc3c(NC(=O)C4CC4)cccc3C(=O)N([C@@H](C)CO)C[C@H]2C)cc1 | 2 | nt | 2 | 1 | nt | 6[16.7 µM]
CCOC(=O)Cn1c(=O)n(CC(=O)OCC)c2ccccc21 | nt | -3 | nt | 7 | -3 | 11
C[C@H]1CNC(=O)c2c(C(=O)Nc3ccc(CNC(=O)OC(C)(C)C)cc3)ncn21 | 12* | nt | nt | nt | nt | 0
Nc1nnnn1CC(=O)N/N=C/c1cc([N+](=O)[O-])ccc1O | nt | -1 | 3 | 67* | -2 | -3
CN(Cc1ccccc1)N=Nc1nc[nH]c1C(N)=O | 3 | nt | -14 | nt | nt | 0
Cc1c(C(=O)N2CCCCC2)oc2ccc(Br)cc12 | -2 | -1 | 10 | -5 | 14 | -1
Cc1c2cc(O)c(=O)cc-2oc2cc(O)c(O)cc12 | 17* | 10 | 5 | nt | nt | 5
Clc1ccc(-c2ccc(C=Nc3ccc(N4CCOCC4)cc3)o2)c(Cl)c1 | 2 | 0 | 7 | 10 | -1 | -5
CC(=O)OCC1OC(n2ccc3ccccc32)C(OC(C)=O)C(OC(C)=O)C1OC(C)=O (stereo unspecified) | nt | 0 | -8 | -9 | 2 | 7
CCN(CCn1cccn1)C(=O)c1cc(COc2ccc(F)c(F)c2)on1 | -2 | 0 | -1 | -3 | 57* | -3
COc1ccc(OC)c(NC(=O)CSc2ccccc2)c1 | nt | nt | -7 | 3 | 54* | 24
SMILES | F508del corr | CAL PDZ FP-1 | PGC1a acetyl inh | ARNT-TACC3 inh | CAL PDZ FP-2 | miR122 inh
C[C@@H]1CN([C@@H](C)CO)S(=O)(=O)c2ccc(-c3cncnc3)cc2O[C@@H]1CN(C)C(=O)c1ccc2c(c1)OCO2 | 0 | nt | -3 | -10 | nt | -3[16.7 µM]
CCN(CC)S(=O)(=O)c1ccc(NC(=O)Nc2cccc(C(F)(F)F)c2)cc1 | nt | -4 | 32 | 8 | -4 | -33
CO[C@@H]1CN(C)C(=O)c2ccc(NC(=O)CC(F)(F)F)cc2OC[C@H](C)N(C(C)=O)C[C@H]1C | 3 | nt | 0 | nt | nt | nt
Cn1cc([N+](=O)[O-])c(C(=O)Nc2nc(-c3ccc(Cl)cc3)cs2)n1 | nt | nt | 63* | nt | -1 | -2
C[C@H](CO)N1C[C@H](C)[C@@H](CN(C)S(=O)(=O)c2cccs2)OCCCC[C@H](C)Oc2ccc(NC(=O)c3ccccc3)cc2C1=O | 0 | nt | -5 | -2 | nt | 0[16.7 µM]
CCOC(=O)C1=C(C)NC(C)=C(C(=O)OCC)C1C(=O)OCC(=O)NCc1ccccc1OC | 0 | 0 | -7 | -5 | 88* | 20
CC1=C(C(=O)OC(C)(C)C)C(c2ccc3ccccc3c2)NC(=O)N1C (stereo unspecified) | -2 | -1 | 66* | 0 | nt | -1
OCC1OC(n2ccc3c(NO)ncnc32)C(O)C1O (stereo unspecified) | -3 | -1 | nt | 24 | 9 | nt
COc1ccc(OC(C)C(=O)NCc2cccnc2)cc1 (stereo unspecified) | nt | nt | 12 | -9 | 46* | -11
CN(C)CCCNC(=O)C[C@@H]1CC[C@H]2[C@@H](COc3ccc(NC(=O)c4cccc(F)c4)cc3C(=O)N2C)O1 | -2 | nt | 10 | -6 | nt | -50[16.7 µM]
O=C(CSc1cccc2cccnc12)N/N=C/c1ccc(F)cc1 | -1 | -2 | nt | 44 | nt | nt
CCC(=O)NC(c1cccs1)c1cc([N+](=O)[O-])c2cccnc2c1OC (stereo unspecified) | 1 | nt | 4 | nt | nt | -3
CC/C(=N\NS(=O)(=O)c1ccc(C)cc1)c1ccco1 | 1 | nt | 3 | 9 | 36* | 16
COc1cc(NC(=O)C2CCCN(S(=O)(=O)c3cccc4nsnc34)C2)cc(OC)c1 (stereo unspecified) | nt | -1 | -15 | 3 | 58* | -3
Cc1ccc(OCCn2cncn2)c([N+](=O)[O-])c1 | 2 | -1 | 2 | -2 | nt | -6
C[C@H]1CN([C@@H](C)CO)C(=O)Cc2cc(NC(=O)Cn3cnnn3)ccc2O[C@H]1CN(C)Cc1ccc(-c2ccccc2)cc1 | 0 | nt | 2 | 4 | nt | -2[16.7 µM]
CC(Nc1cccc2ccccc12)C(=O)N/N=C/c1ccccn1 (stereo unspecified) | nt | -2 | 3 | 67* | -1 | 14
O=C(CSc1ccc2nnc(-c3ccncc3)n2n1)Nc1ccc2c(c1)OCO2 | -2 | -2 | -3 | -3 | nt | -1
Cc1cc(NC(=O)CSc2nnc(CNC(=O)c3ccc(C(C)(C)C)cc3)o2)no1 | -1 | -1 | nt | 47* | nt | nt
CC(C)CC#Cc1cnc2c(c1)C(=O)N([C@H](C)CO)C[C@H](C)[C@H](CN(C)S(=O)(=O)c1cn(C)cn1)O2 | -2 | nt | -2 | 14 | nt | -8[16.7 µM]
